Active and inactive are the calls of the source. No cut-off for these calls is given here.
Tests used:
PC-3 [1] = assay: Antimetastatic activity against human PC3 cells at 100 uM after 24 hrs by wound-healing assay; format: functional; details: PC-3, 24 h
Method in brief: (§1)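 Scratch wound in PC-3 monolayer. Compounds dissolved in DMSO, added in triplicate, DMSO as vehicle control. Incubation 24 h, serum-starved. Cells then fixed and Diff-Quick stained. Cells migrated into the wound counted in three or more random fields at 400×, mean ± SEM per field. IC50 by nonlinear regression of log concentration versus cells/well.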

PC-3 [2] = assay: Antimetastatic activity against human PC3 cells after 24 hrs by wound-healing assay; format: functional, cell-based; details: for IC50: PC-3, 24 h; method in brief: as §1
PC-3 [3] = assay: Antiinvasive activity against human PC3 cells at 50 uM by cultrex cell invasion assay; format: functional, cell-based
Method in brief: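 Basement membrane extract coated upper chambers (4 h, 37 °C, 5% CO2) seeded with 50,000 PC-3 cells in serum-free RPMI plus compound at 50 µM. Lower chamber: RPMI, 10% FBS, fibronectin and N-formyl-met-leu-phe (10 nM) as chemoattractants. Migration 24 h at 37 °C. Invaded cells loaded with calcein-AM, fluorescence at 485/520 nm, counts from standard curve; n = 3, SD.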

PC-3 [4] = assay: Cytotoxicity against human PC3 cells up to 200 uM after 72 hrs by MTT assay; format: functional, cell-based
Method in brief: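 PC-3 cells seeded at 8 × 10³ per well, attached 24 h. Switched to serum-free RPMI with compound at up to 200 µM, 72 h at 37 °C, 5% CO2. MTT added for 4 h, then solubilization/stop solution. Absorbance read at 570 nm; cells/well from a hemocytometer-based standard curve.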

PC-3 [5] = assay: Ratio of compound IC50 to 5-(4-(ethylthio)benzylidene)imidazolidine-2,4-dione IC50 for human PC3 cells at 100 uM after 24 hrs by wound-healing assay; format: functional
PC-3 [6] = assay: Antimetastatic activity against human PC3 cells at 50 uM after 24 hrs by wound-healing assay; format: functional; details: PC-3, 24 h; method in brief: as §1

SMILES | inhibition at 100 µM (PC-3 [1]) | IC50 (PC-3 [2]; read-out: IC50) | IC50 (PC-3 [2]; read-out: pIC50 (converted)) | Activity (PC-3 [3]) | other results
O=C1NC(=O)/C(=C/c2ccc(OCc3ccc(F)cc3)cc2)N1 | 76.3% | 23.8 µM | 23.8 µM | Active | –
CC(C)(C)Oc1ccc(/C=C2\NC(=O)NC2=O)cc1 | 52.7% | 60.8 µM | 60.7 µM | – | –
O=C1NC(=O)/C(=C/c2cccc(-c3cccs3)n2)N1 | – | – | 32.4 µM | Active | –
O=C1NC(=O)/C(=C/c2cc(I)c[nH]2)N1 | – | – | 199 µM | – | –
O=C1NC(=O)/C(=C/c2cccc3c2NCC3)N1 | – | – | 86.5 µM | – | –
CCOc1cc(/C=C2\NC(=O)NC2=O)cc(Br)c1OCC | 77.5% | 35.7 µM | 35.6 µM | Active | –
O=C1NC(=O)/C(=C/c2ccc(O)cn2)N1 | – | – | 81.8 µM | – | –
Cc1nc[nH]c1/C=C1\NC(=O)NC1=O | – | – | 95.1 µM | – | –
O=C1NC(=O)/C(=C/c2cc(O)c[nH]2)N1 | – | – | 99.1 µM | – | –
COc1cccc(/C=C2\NC(=O)NC2=O)n1 | – | – | 59.8 µM | – | –
CCCOc1cc(OC)c(/C=C2\NC(=O)NC2=O)c(OC)c1Cl | 19% | 187 µM | 187 µM | – | –
CCCOc1ccc(/C=C2\NC(=O)NC2=O)c(OCCC)c1 | 68.4% | 77.1 µM | 77.1 µM | – | –
COc1cc(/C=C2\NC(=O)NC2=O)ccc1OCC(=O)c1ccccc1 | 91.8% | 19.7 µM | 19.7 µM | Active | –
O=C1NC(=O)/C(=C/c2ccc(N3CCCC3)cc2)N1 | 75.9% | 48.7 µM | 48.6 µM | Active | –
CCCOc1c(Br)cc(/C=C2\NC(=O)NC2=O)cc1OC | 97.4% | 8.1 µM | 8.09 µM | Active | Activity (PC-3 [2]): Dose-dependent effect; Activity (PC-3 [4]): inactive; Ratio IC50 (PC-3 [5]): 5
C#CCOc1c(Cl)cc(/C=C2\NC(=O)NC2=O)cc1OC | 88.8% | 21.8 µM | 21.8 µM | Active | –
O=C1NC(=O)/C(=C/c2cnc[nH]2)N1 | – | – | 54.2 µM | – | –
CCCOc1ccc(/C=C2\NC(=O)NC2=O)c(OC)c1 | 23% | 110 µM | 110 µM | – | –
COc1cc(/C=C2\NC(=O)NC2=O)ccc1OCC(=O)N1CCOCC1 | 33.2% | 94 µM | 94 µM | – | –
O=C1NC(=O)/C(=C/c2ccncc2)N1 | – | – | 178 µM | – | –
COc1c(/C=C2\NC(=O)NC2=O)ccc(OC(C)(C)C)c1Cl | 39% | 91 µM | 91 µM | – | –
CSc1ccc(/C=C2\NC(=O)NC2=O)cc1 | 80.9% | 44.7 µM | 44.7 µM | Active | –
O=C1NC(=O)/C(=C/c2c[nH]c3ncccc23)N1 | – | – | 49.7 µM | – | –
O=C1NC(=O)/C(=C/c2ccc(O)cc2)N1 [4-HYDROXYPHENYLMETHYLENE HYDANTOIN] | 34% | 128 µM | 128 µM | – | –
CC(C)CCOc1ccc(/C=C2\NC(=O)NC2=O)cc1 | 66.7% | 46.1 µM | 46 µM | – | –
CCSc1ccc(/C=C2\NC(=O)NC2=O)cc1 | – | 42.9 µM | 42.9 µM | Active | inhibition at 50 µM (PC-3 [6]): 42.9%
O=C1NC(=O)/C(=C/c2cccc3c2OCO3)N1 | – | – | 155 µM | – | –
COc1cc(/C=C2\NC(=O)NC2=O)ccc1OCC(=O)N1CCCC1 | 36.3% | 86 µM | 85.9 µM | – | –
